Results from ChEMBL document CHEMBL5058577, “EUbOPEN Chemogenomics Library 2 (Multiplex)” (2022).

Tested on: U2OS
Assay: Multiplex assay against U2OS
Type: toxicity, cell-based
Details: human
In short: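 Four dyes were applied at seeding to live cells: Hoechst33342, BioTracker Green Microtubule Cytoskeleton Dye, MitoTracker Red and Annexin V Alexa Fluor 680. Imaging after compound addition used a CQ1 microscope at 37°C and 5% CO2. CellPathfinder machine-learning gating then sorted cells into Hoechst high-intensity objects or normal cells, normal cells into healthy, pyknosed or fragmented nuclei, and pyknosed cells into mitotic or apoptotic, with tubulin, mitochondrial-mass and membrane-permeability phenotypes given as per cents of healthy-nucleus cells.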

[1] = 12 h, 1 µM, compound concentration 1 uM, replicate 1
[2] = 12 h, 1 µM, compound concentration 1 uM, replicate 2
[3] = 12 h, 10 µM, compound concentration 10 uM, replicate 1
[4] = 12 h, 10 µM, compound concentration 10 uM, replicate 2
[5] = 24 h, 1 µM, compound concentration 1 uM, replicate 1
[6] = 24 h, 1 µM, compound concentration 1 uM, replicate 2
[7] = 24 h, 10 µM, compound concentration 10 uM, replicate 1
[8] = 24 h, 10 µM, compound concentration 10 uM, replicate 2
[9] = 48 h, 1 µM, compound concentration 1 uM, replicate 1
[10] = 48 h, 1 µM, compound concentration 1 uM, replicate 2
[11] = 48 h, 10 µM, compound concentration 10 uM, replicate 1
[12] = 48 h, 10 µM, compound concentration 10 uM, replicate 2

In the case of `COc1ccc2c(c1)C(C(=O)N(Cc1ccc(N(C)C)cc1)c1ccc(C(C)C)cc1)CCC2.Cl` (configuration not stated), the “Population Apoptotic (%)” value [1] is reported as 70%, the “Population Fragmented Nuclei (%)” value [1] is reported as 36% and the “Population Healthy Nuclei (%)” value [1] is reported as 54%. The “Population Hoechst High Intensity Objects (%)” value [1] was 4%, the “Population Membrane Permeable-Phenotype (%)” value [1] was 8% and the “Population Mitochondria Different-Phenotype (%)” value [1] was 5%. For the same compound, the “Population Mitotic Cells (%)” value [1] was 29%, the “Population Normal (%)” value [1] was 95% and the “Population Pyknosed Nuclei (%)” value [1] was 9%. For the same compound, the “Population Tubulin-Different-Phenotype (%)” value [1] was 4%, the “Total Cell Count” value [1] was 264 and the “Population Fragmented Nuclei (%)” value [2] was 17%. For the same compound, the “Population Healthy Nuclei (%)” value [2] was 73%, the “Population Hoechst High Intensity Objects (%)” value [2] was 3% and the “Population Membrane Permeable-Phenotype (%)” value [2] was 9%. The “Population Mitochondria Different-Phenotype (%)” value [2] was 3%, the “Population Mitotic Cells (%)” value [2] was 30% and the “Population Normal (%)” value [2] was 96%. For the same compound, the “Population Pyknosed Nuclei (%)” value [2] was 8%, the “Population Tubulin-Different-Phenotype (%)” value [2] was 2% and the “Total Cell Count” value [2] was 122. The “Population Apoptotic (%)” value [3] was 38%, the “Population Fragmented Nuclei (%)” value [3] was 27% and the “Population Healthy Nuclei (%)” value [3] was 50%. For the same compound, the “Population Hoechst High Intensity Objects (%)” value [3] was 4%, the “Population Membrane Permeable-Phenotype (%)” value [3] was 73% and the “Population Mitochondria Different-Phenotype (%)” value [3] was 55%. For the same compound, the “Population Mitotic Cells (%)” value [3] was 61%, the “Population Normal (%)” value [3] was 95% and the “Population Pyknosed Nuclei (%)” value [3] was 22%. For the same compound, the “Population Tubulin-Different-Phenotype (%)” value [3] was 80%, the “Total Cell Count” value [3] was 224 and the “Population Apoptotic (%)” value [4] was 60%. The “Population Fragmented Nuclei (%)” value [4] was 16%, the “Population Healthy Nuclei (%)” value [4] was 60% and the “Population Membrane Permeable-Phenotype (%)” value [4] was 43%. For the same compound, the “Population Mitochondria Different-Phenotype (%)” value [4] was 73%, the “Population Mitotic Cells (%)” value [4] was 40% and the “Population Pyknosed Nuclei (%)” value [4] was 23%. The “Population Tubulin-Different-Phenotype (%)” value [4] was 58%, the “Total Cell Count” value [4] was 113 and the “Population Apoptotic (%)” value [5] was 75%. For the same compound, the “Population Fragmented Nuclei (%)” value [5] was 27%, the “Population Healthy Nuclei (%)” value [5] was 61% and the “Population Hoechst High Intensity Objects (%)” value [5] was 4%. For the same compound, the “Population Membrane Permeable-Phenotype (%)” value [5] was 5%, the “Population Mitochondria Different-Phenotype (%)” value [5] was 4% and the “Population Mitotic Cells (%)” value [5] was 24%. For the same compound, the “Population Normal (%)” value [5] was 95%, the “Population Pyknosed Nuclei (%)” value [5] was 11% and the “Population Tubulin-Different-Phenotype (%)” value [5] was 4%. For the same compound, the “Total Cell Count” value [5] was 273, the “Population Apoptotic (%)” value [6] was 100% and the “Population Fragmented Nuclei (%)” value [6] was 18%. The “Population Healthy Nuclei (%)” value [6] was 73%, the “Population Hoechst High Intensity Objects (%)” value [6] was 2% and the “Population Mitochondria Different-Phenotype (%)” value [6] was 1%. For the same compound, the “Population Mitotic Cells (%)” value [6] was 0%, the “Population Normal (%)” value [6] was 97% and the “Population Pyknosed Nuclei (%)” value [6] was 7%. For the same compound, the “Population Tubulin-Different-Phenotype (%)” value [6] was 2%, the “Total Cell Count” value [6] was 146 and the “Population Apoptotic (%)” value [7] was 71%. For the same compound, the “Population Fragmented Nuclei (%)” value [7] was 25%, the “Population Healthy Nuclei (%)” value [7] was 50% and the “Population Hoechst High Intensity Objects (%)” value [7] was 2%. For the same compound, the “Population Membrane Permeable-Phenotype (%)” value [7] was 54%, the “Population Mitochondria Different-Phenotype (%)” value [7] was 42% and the “Population Mitotic Cells (%)” value [7] was 28%. The “Population Normal (%)” value [7] was 97%, the “Population Pyknosed Nuclei (%)” value [7] was 24% and the “Population Tubulin-Different-Phenotype (%)” value [7] was 49%. For the same compound, the “Total Cell Count” value [7] was 224, the “Population Apoptotic (%)” value [8] was 86% and the “Population Fragmented Nuclei (%)” value [8] was 20%. The “Population Healthy Nuclei (%)” value [8] was 57%, the “Population Hoechst High Intensity Objects (%)” value [8] was 9% and the “Population Membrane Permeable-Phenotype (%)” value [8] was 45%. For the same compound, the “Population Mitochondria Different-Phenotype (%)” value [8] was 53%, the “Population Mitotic Cells (%)” value [8] was 13% and the “Population Normal (%)” value [8] was 90%. For the same compound, the “Population Pyknosed Nuclei (%)” value [8] was 22%, the “Population Tubulin-Different-Phenotype (%)” value [8] was 48% and the “Total Cell Count” value [8] was 115. The “Population Apoptotic (%)” value [9] was 80%, the “Population Fragmented Nuclei (%)” value [9] was 21% and the “Population Healthy Nuclei (%)” value [9] was 65%. The “Population Hoechst High Intensity Objects (%)” value [9] was 2%, the “Population Membrane Permeable-Phenotype (%)” value [9] was 10% and the “Population Mitochondria Different-Phenotype (%)” value [9] was 5%. For the same compound, the “Population Mitotic Cells (%)” value [9] was 20%, the “Population Normal (%)” value [9] was 97% and the “Population Pyknosed Nuclei (%)” value [9] was 13%. For the same compound, the “Population Tubulin-Different-Phenotype (%)” value [9] was 3%, the “Total Cell Count” value [9] was 369 and the “Population Apoptotic (%)” value [10] was 93%. The “Population Fragmented Nuclei (%)” value [10] was 17%, the “Population Healthy Nuclei (%)” value [10] was 73% and the “Population Hoechst High Intensity Objects (%)” value [10] was 3%. For the same compound, the “Population Membrane Permeable-Phenotype (%)” value [10] was 6%, the “Population Mitochondria Different-Phenotype (%)” value [10] was 4% and the “Population Mitotic Cells (%)” value [10] was 6%. For the same compound, the “Population Normal (%)” value [10] was 96%, the “Population Pyknosed Nuclei (%)” value [10] was 8% and the “Population Tubulin-Different-Phenotype (%)” value [10] was 2%. The “Total Cell Count” value [10] was 203, the “Population Apoptotic (%)” value [11] was 73% and the “Population Fragmented Nuclei (%)” value [11] was 21%. The “Population Healthy Nuclei (%)” value [11] was 47%, the “Population Hoechst High Intensity Objects (%)” value [11] was 3% and the “Population Membrane Permeable-Phenotype (%)” value [11] was 43%. The “Population Mitochondria Different-Phenotype (%)” value [11] was 26%, the “Population Mitotic Cells (%)” value [11] was 26% and the “Population Normal (%)” value [11] was 96%. The “Population Pyknosed Nuclei (%)” value [11] was 30%, the “Population Tubulin-Different-Phenotype (%)” value [11] was 31% and the “Total Cell Count” value [11] was 265. The “Population Apoptotic (%)” value [12] was 92%, the “Population Fragmented Nuclei (%)” value [12] was 26% and the “Population Healthy Nuclei (%)” value [12] was 49%. The “Population Hoechst High Intensity Objects (%)” value [12] was 8%, the “Population Mitochondria Different-Phenotype (%)” value [12] was 36% and the “Population Mitotic Cells (%)” value [12] was 7%. For the same compound, the “Population Normal (%)” value [12] was 91%, the “Population Pyknosed Nuclei (%)” value [12] was 24% and the “Population Tubulin-Different-Phenotype (%)” value [12] was 42%. The “Total Cell Count” value [12] was 126.
